Only some compounds are listed: those with a hit (about 2% of all), similar ones and a draw of the others.
TWEAK Fn14 block = TWEAK-Fn14 signaling inhibition; AID 1159606; 2% of 360,000 active; TWEAK-stimulated Fn14 reporter cells, luciferase luminescence, 8 h; inhibition, % at 10 µM; in the data active = inhibition above about 50%
Xi reactivation = activators of X-chromosome reactivation in mouse fibroblasts; activation, % at 7.58 µM; AID 743238; XiGFP mouse fibroblasts, % GFP-positive cells imaging, 3 d; cells co-treated with 5-aza-dC sensitizer; scaled so ellipticine positive control = 100%; 0.055% of 360,000 active;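 active = mean normalized replicate activation at least 10% and every replicate at or above 10%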;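 note: 0% = median of on-plate neutral control wells and 100% = ellipticine 6 µM median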
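assay system = SV40-immortalized XiGFP fibroblast cells, line 68-5-11 | buffer or medium = DMEM plus 5-aza-dC sensitizer | doses = single-point pinned compound dosing | times = 3-day compound exposure, then 15 min fixation at room temperature | benchmarks = positive control ellipticine, 6 µM final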
LGR2 antag = Drosophila LGR2 receptor signaling inhibition; 0.35% of 380,000 active; HEK293 LGR2, CRE-luciferase, bursicon-stimulated, 4 h; inhibition, % at 9.99 µM;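 active = drop in luminescence signal, shown as inhibition above about 50% in the replicate tests, limit read from the data, passing the limit was not always enough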;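 note: agonist challenge used bursicon conditioned medium at about half maximal strength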
TROY signal inh = TROY signaling inhibition | inhibition, % at 10 µM | AID 1347056 | 0.98% of 360,000 active | Q293 LMP1-TROYcd NF-kB luciferase reporter, 4 h;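 active = compounds whose plate-normalised and pattern-corrected inhibition of the luciferase reporter signal at the single screening dose is 50% or more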
CaV13 FRET inh = Disruptors of the CACNA1D IQ motif to Ca2+-dependent inactivation inhibitor domain association, primary screening, Förster resonance energy transfer in intact living … | HEK cells, CFP/YFP FRET ICDI-IQ, plate reader, 10 min; percent FRET-ratio fall versus neutral wells | inhibition, % at 12.3 µM | 0.098% of 340,000 active;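 active = mean replicate inhibition of at least 30% and at least 1% of replicates passing that level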;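 note: 0% = median of the neutral control wells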
* hit, by the source's call.

How did CN(CCOc1ccc(Cl)cc1)C(=O)c1cccc(S(=O)(=O)N2CCN(c3ccccc3)CC2)c1 do in these assays?
TWEAK Fn14 block: 50.3*; Xi reactivation: 0.6; LGR2 antag: 5.7; TROY signal inh: 30.1; CaV13 FRET inh: -6.2

How did C[C@@H]1CCCCO[C@@H](CN(C)CC2CCCCC2)[C@H](C)CN([C@@H](C)CO)C(=O)c2cc(NC(=O)Nc3ccc4c(c3)OCO4)ccc2O1 do in these assays?
Xi reactivation: -0.1; LGR2 antag: 8.8

How did O=C(CSc1nnc(-c2c[nH]c3ccccc23)o1)N(Cc1ccccc1)c1ccc(F)cc1 do in these assays?
TWEAK Fn14 block: 64.3*; TROY signal inh: 31.3

How did CO[C@@H]1CN(C)C(=O)c2cc(NC(=O)C3CCC3)ccc2OC[C@H](C)N(C(=O)CN(C)C)C[C@H]1C do in these assays?
Xi reactivation: -0.4; LGR2 antag: 13.1

What do the screens show for `Cc1cc(C(=O)CSc2ccc(F)cc2)cc(C)c1O`?
TWEAK Fn14 block: 9.0; Xi reactivation: 0.1; LGR2 antag: -52.2; TROY signal inh: -42.3; CaV13 FRET inh: -4.1

What do the screens show for `Cc1cc(-c2nc3cccnc3s2)ccc1NS(=O)(=O)c1cccs1`?
TWEAK Fn14 block: 15.6; Xi reactivation: -0.1; LGR2 antag: -60.7; TROY signal inh: -0.2; CaV13 FRET inh: active

Results for CCCc1cc(-c2[nH]ncc2-c2ccc(C(=O)OCC)o2)c(O)cc1O ?
TWEAK Fn14 block: 58.6*; LGR2 antag: 6.9; TROY signal inh: 34.2

What do the screens show for `COc1ccc(S(=O)(=O)N(C)C[C@H]2OCCCC[C@H](C)Oc3ccc(NS(=O)(=O)c4ccc(C)cc4)cc3C(=O)N([C@H](C)CO)C[C@@H]2C)cc1`?
Xi reactivation: 0.3; LGR2 antag: 8.7

What do the screens show for `Cc1ccc(C2CN=NC23CCc2ccccc2C3=O)cc1` (configuration not stated)?
TWEAK Fn14 block: 55.1*; TROY signal inh: 48.7; CaV13 FRET inh: -5.1

Results for COc1cccc(-c2ccc3n(c2=O)C[C@H]2[C@H](CO)[C@@H](C(=O)NC4CCC4)N(S(C)(=O)=O)[C@@H]32)c1 ?
Xi reactivation: 0.1; LGR2 antag: 2.0

Results for O=S(=O)(NC1c2cccc3cccc(c23)C1Sc1ncccn1)c1ccccc1 (configuration not stated) ?
TWEAK Fn14 block: 108.0*; Xi reactivation: 0.1; LGR2 antag: 15.9; TROY signal inh: 91.5*; CaV13 FRET inh: -14.4

What do the screens show for `COc1ccc(NC(=O)c2ccc(-c3ccc(-c4noc(C)n4)cc3C)cc2)cc1N1CCN(C)CC1`?
TWEAK Fn14 block: -24.0; Xi reactivation: 3.2; LGR2 antag: 103.5*; TROY signal inh: 0.0; CaV13 FRET inh: -6.4

What do the screens show for `C[C@@H]1CCCCO[C@H](CN(C)C(=O)Nc2ccccc2)[C@@H](C)CN([C@H](C)CO)C(=O)c2cc(NC(=O)c3ccccc3)ccc2O1`?
Xi reactivation: -0.1; LGR2 antag: 8.2

What do the screens show for `C[C@@H]1CCCCO[C@@H](CN(C)Cc2ccc(C(=O)Nc3ccccc3N)cc2)[C@@H](C)CN([C@H](C)CO)C(=O)c2cc(NC(=O)Nc3ccc4c(c3)OCO4)ccc2O1`?
Xi reactivation: 0.2; LGR2 antag: -4.7

Results for CCOC(=O)N1CCC2(CC1)CC(=O)c1cc(O)ccc1O2 ?
TWEAK Fn14 block: 63.5*; TROY signal inh: -7.3; CaV13 FRET inh: -4.1

How did [O-][n+]1c(/C=C/c2ccccc2)ccc2ccccc21 do in these assays?
TWEAK Fn14 block: 66.3*; Xi reactivation: 0.0; LGR2 antag: -42.5; TROY signal inh: -42.9; CaV13 FRET inh: -4.3

What do the screens show for `CN1CCN(C(=O)C[C@@H]2C[C@H]3c4cc(NC(=O)Nc5ccccc5F)ccc4O[C@H]3[C@H](CO)O2)CC1`?
Xi reactivation: -0.1; LGR2 antag: -3.4

Results for CCN(CC)S(=O)(=O)c1ccc2[nH]cc(C(=O)NCCC3=CCCCC3)c(=O)c2c1 ?
TWEAK Fn14 block: 58.5*; TROY signal inh: 43.5; CaV13 FRET inh: -4.8

Results for CN(C)c1ccc(/C=C/c2cccc[n+]2[O-])cc1 ?
TWEAK Fn14 block: 3.6; Xi reactivation: 0.0; TROY signal inh: -12.3; CaV13 FRET inh: -36.4

Results for C[C@@H]1CCCCO[C@@H](CN(C)S(=O)(=O)c2ccc(Cl)cc2)[C@H](C)CN([C@@H](C)CO)C(=O)c2cc(NS(=O)(=O)c3ccccc3)ccc2O1 ?
Xi reactivation: 0.2; LGR2 antag: -5.5

Results for CCN(CC)CCN1C2=C(C(=O)CC(C)(C)C2)C(c2cccc(F)c2)C2=C1CC(C)(C)CC2=O ?
TWEAK Fn14 block: 16.6; Xi reactivation: 0.3; LGR2 antag: -9.8; TROY signal inh: 19.0; CaV13 FRET inh: 123.1*

How did Nc1ccc(S(=O)(=O)c2ccccc2)nc1 do in these assays?
TWEAK Fn14 block: 21.8; Xi reactivation: 0.0; LGR2 antag: -1.3; TROY signal inh: -17.3; CaV13 FRET inh: -19.5

Results for CCn1c(O)c(N=Nc2ccc3ccccc3n2)c2ccccc21 ?
TWEAK Fn14 block: 0.4; Xi reactivation: 0.1; LGR2 antag: -63.9; TROY signal inh: -15.0; CaV13 FRET inh: -5.9

Results for CC(C)c1ccc(S(=O)(=O)/N=C2\C=C(NS(=O)(=O)c3ccccc3)C(=O)c3ccccc32)cc1 ?
TWEAK Fn14 block: 0.1; Xi reactivation: 0.1; LGR2 antag: 25.9; TROY signal inh: -4.8; CaV13 FRET inh: -7.1

Results for Cc1noc(C)c1NC(=O)Nc1cccc2c1O[C@@H](CN(C)Cc1ccccc1)[C@@H](C)CN([C@H](C)CO)C2=O ?
Xi reactivation: -0.8; LGR2 antag: -9.0

Results for Cc1ccc(NC(=O)c2noc3c2CCCCC3)cc1 ?
TWEAK Fn14 block: 51.0*; LGR2 antag: 23.6; TROY signal inh: -10.3; CaV13 FRET inh: -4.0

What do the screens show for `O=C(C[C@@H]1C=C[C@H](NC(=O)Cc2cccnc2)[C@H](CO)O1)Nc1ccc(-c2ccccc2)cc1`?
Xi reactivation: 0.0; LGR2 antag: 12.7

What do the screens show for `Cc1c(/C=N/NC(=O)CNc2ccccc2)c2ccccn2c1C(=O)c1ccncc1`?
TWEAK Fn14 block: 61.8*; Xi reactivation: 0.0; LGR2 antag: 7.4; TROY signal inh: 21.0; CaV13 FRET inh: -4.9

How did Cc1ccc(S(=O)(=O)N[C@@H](Cc2ccccc2)C(=O)CCl)cc1 do in these assays?
TWEAK Fn14 block: 65.8*; Xi reactivation: 0.0; TROY signal inh: 4.9; CaV13 FRET inh: -4.7

Results for CCc1ccc(NC(=O)c2noc3c2CCCCC3)cc1 ?
TWEAK Fn14 block: -28.9; TROY signal inh: -44.0; CaV13 FRET inh: -3.6

Screening data (PubChem BioAssay)
